Measured values collected from several papers.
Target: Mitogen-activated protein kinase 3 (MAPK3, Homo sapiens, UniProt P27361)

Structure (SMILES) | effect on | mode | method | tested at | endpoint | result
C[C@@H](O)[C@H](N)C(=O)N1CCC[C@H]1C(=O)N1CCC[C@H]1C(=O)N[C@H](C(N)=O)[C@@H](C)O | enzyme activity | inhibitor |  | 30 µM | inhibition | 3%
Cn1cc(-c2cc(F)cc(N3CCn4c(cc5c4CCCC5)C3=O)c2CO)cc(Nc2ccc(N3CCN(C4COC4)CC3)cn2)c1=O | enzyme activity | inhibitor |  | 0.1 µM | inhibition | 14%
Nc1ncc(-c2nc(N3CCOCC3)nc(N3CCOCC3)n2)c(C(F)F)n1 | binding |  | competition with immobilised ligand | 10 µM | remaining binding | 89%
CN[C@@]1(c2ccccc2Cl)CCCCC1=O | enzyme activity | inhibitor |  | 30 µM | inhibition | -4%
N#CC1(c2ccccn2)CCN(Cc2cc(C(=O)O)c(=O)n3ccccc23)CC1 | cell-free assay |  | competition with immobilised ligand | 1 µM | remaining binding | 100%
COc1cc(Nc2ncc(F)c(Nc3ccc4c(n3)NC(=O)C(C)(C)O4)n2)cc(OC)c1OC | binding |  | competition with immobilised ligand | 10 µM | inhibition | 0%
CC(C)(C)c1cc(C=C(C#N)C#N)cc(Br)c1O | enzyme activity | inhibitor |  | 0.5 µM | remaining activity | 105%
Cn1cncc1[C@@](O)(COc1ccc(C#N)cc1-c1ccc(OC(F)(F)F)cc1)c1ccc(C#N)cc1 | cell-free assay |  | competition with immobilised ligand | 1 µM | remaining binding | 83%
COc1ncccc1-c1cnn2ccc(N3CCN(C(=O)OC(C)C)CC3)nc12 | binding |  | competition with immobilised ligand | 1 µM | remaining binding | 100%
O=c1[nH]c2ccccc2n1C1CCN(Cc2ccc(-c3[nH]c4cc5ncnc5cc4nc3-c3ccccc3)cc2)CC1 | cell-free assay |  |  | 0.5 µM | remaining signal | 118%
Cc1nn(C)cc1-c1nc2c(N3CCN(Cc4ccc(Cl)cc4)CC3)c(Cl)cnc2[nH]1 | binding |  | competition with immobilised ligand | 1 µM | remaining binding | 100%
